In data set [1] the target is T1, AURKB (Aurora kinase B) (Homo sapiens, UniProt Q96GD4). The data set is described as follows: Inhibition of AURKB in human HEK293T cells assessed as reduction in cell viability at 10 uM measured after 48 hrs relative to control. In kind it is cell-based, HEK-293T. The method, boiled down: (§1)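 HEK293T cells treated 48 h with the compound alone or combined with a second kinase inhibitor at the stated level, then fixed, stained and counted. Cell number expressed as a percentage of untreated wells; n = 4-16.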

In data set [2] the target is T2, Dual specificity tyrosine-phosphorylation-regulated kinase 1A (Homo sapiens, UniProt Q13627). The data set is described as follows: Inhibition of DYRK1A in human pancreatic islets assessed as induction of pancreatic beta-cells replication measured after 48 hrs by Hoechst 33342 staining based analysis. In a few lines:
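Human islets (85-95% purity) rested 12 h in low-glucose DMEM with 10% FBS and 20 nM exendin-4. Dispersed to single cells and plated on 804G-conditioned-matrix 384-well plates for 48 h. Treated 48 h, then fixed with 4% PFA. Stained with anti-insulin, anti-Ki-67 and 4 μM Hoechst 33342; Ki67+Insulin+/Insulin+ scored by high-content imaging against per-plate cutoffs.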

Data set [3] concerns the target T2, Dual specificity tyrosine-phosphorylation-regulated kinase 1A. The data set is described as follows: Inhibition of human DYRK1A transfected in HEK293T cells co-transfected with Renilla plasmid, pGL3-NFAT and NFATc1 assessed as derepression of NFAT-dependent luciferase activity measured after 48 hrs by luciferase assay. The data set is classed as cell-based, HEK-293T. The method, boiled down:
(§2)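 HEK293T cells transfected with PEI using DYRK1A, Renilla plasmid, IL-2-based pGL3-NFAT firefly reporter and NFATc1. Next day the same transfected population was split into 96-well plates; 6 h later cells were treated for 48 h (11-point dose curve, n = 4), then lysed. EC50 from firefly/Renilla ratio, 4-parameter agonist fit. CC50 from loss of constitutive Renilla signal, 4-parameter inhibitor fit.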

Data set [4] has as its system HEK-293T. The data set is described as follows: Cytotoxicity against human HEK293T cells transfected with DYRK1A co-tranfected with Renilla plasmid, pGL3-NFAT and NFATc1 assessed as reduction in luciferase activity by measuring cell number. The note with it: hek-293t. The data set is classed as cell-based. The method, boiled down:
as §2

Data set [5] has as its target T3, Tyrosine-protein kinase ABL1 (Homo sapiens, UniProt P00519). The data set is described as follows: Inhibition of wild-type human non-phosphorylated ABL1 (S229 to K512 residues) expressed in mammalian expression system assessed as residual activity at 100 nM by Kinomescan method relative to control. In a few lines:
(§3)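 Kinase panel of 468 kinases, scored as residual activity at 100 nM or 500 nM test compound.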

Data set [6] has as its target T3, Tyrosine-protein kinase ABL1. The data set is described as follows: Inhibition of wild-type human phosphorylated ABL1 (S229 to K512 residues) expressed in mammalian expression system assessed as residual activity at 100 nM by Kinomescan method relative to control. In a few lines: as §3
Data set [7] addresses T2, Dual specificity tyrosine-phosphorylation-regulated kinase 1A. The data set is described as follows: Inhibition of wild-type human partial length DYRK1A (H129 to S509 residues) expressed in mammalian expression system assessed as residual activity at 100 nM by Kinomescan method relative to control. In a few lines: as §3
Data set [8] has as its target T4, Aurora kinase A (Homo sapiens) (UniProt O14965).
T4 sequence (whole entry): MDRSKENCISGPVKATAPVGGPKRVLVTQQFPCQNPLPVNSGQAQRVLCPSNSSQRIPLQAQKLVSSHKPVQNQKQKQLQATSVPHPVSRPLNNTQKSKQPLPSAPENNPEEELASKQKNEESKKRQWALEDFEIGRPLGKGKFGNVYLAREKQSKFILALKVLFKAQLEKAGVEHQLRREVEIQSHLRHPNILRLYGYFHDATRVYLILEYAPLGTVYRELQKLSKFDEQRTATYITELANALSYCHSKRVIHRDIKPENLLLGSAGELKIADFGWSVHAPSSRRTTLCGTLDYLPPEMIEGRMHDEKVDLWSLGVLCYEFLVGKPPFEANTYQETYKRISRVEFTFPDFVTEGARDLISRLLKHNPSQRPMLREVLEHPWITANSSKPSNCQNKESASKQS
The data set is described as follows: Inhibition of wild-type human partial length AURKA (E122 to K401 residues) expressed in mammalian expression system assessed as residual activity at 100 nM by Kinomescan method relative to control. In a few lines: as §3

In data set [9] the target is T5, Aurora kinase B (Homo sapiens, UniProt Q96GD4). The data set is described as follows: Inhibition of wild-type human partial length AURKB (D25 to A303 residues) expressed in mammalian expression system assessed as residual activity at 100 nM by Kinomescan method relative to control. The method, boiled down:
as §3

The target in data set [10] is Dual specificity mitogen-activated protein kinase kinase 1 (Homo sapiens) (UniProt Q02750). The data set is described as follows: Inhibition of wild-type human full length MEK1 (M1 to V393 residues) expressed in mammalian expression system assessed as residual activity at 100 nM by Kinomescan method relative to control. In a few lines: as §3
Data set [11] addresses Dual specificity mitogen-activated protein kinase kinase 2 (Homo sapiens) (UniProt P36507). The data set is described as follows: Inhibition of wild-type human full length MEK2 (M1 to V400 residues) expressed in mammalian expression system assessed as residual activity at 100 nM by Kinomescan method relative to control. In a few lines: as §3
Data set [12] addresses T2, Dual specificity tyrosine-phosphorylation-regulated kinase 1A. The data set is described as follows: Binding affinity to wild-type human partial length DYRK1A (H129 to S509 residues) expressed in mammalian expression system by Kinomescan method. In a few lines: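 Kd measured in a KdELECT binding assay using an 11-point, 3-fold dilution series with three DMSO control points.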

The nature of data set [13]: Cytotoxicity against mouse R7T1 cells assessed as reduction in cell viability measured after 48 hrs by Hoechst 33342 staining based analysis. The method, boiled down:
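Mouse R7T1 β-cells cultured in high-glucose DMEM with 10% FBS, doxycycline and pyruvate, plated at 25,000 cells/well. Treated in quadruplicate 6 h later (0.169–10,000 nM) for 48 h. Cells fixed in paraformaldehyde and stained with 4 μM Hoechst 33342; nuclei counted by high-content imaging.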

In data set [14] the target is T1, AURKB (Aurora kinase B). The data set is described as follows: Inhibition of AURKB in human HEK293T cells assessed as reduction in cell viability at 3 uM measured after 48 hrs relative to control. In kind it is cell-based, HEK-293T. The method, boiled down: as §1
The target of data set [15] is T5, Aurora kinase B. The data set is described as follows: Inhibition of AURKB in human HEK293T cells assessed as reduction in cell viability at 10 uM measured after 48 hrs. The data set is classed as cell-based. The settings on record: hek-293t. The method, boiled down: as §1

T3 sequence (P00519 whole entry, the tested form may be a part): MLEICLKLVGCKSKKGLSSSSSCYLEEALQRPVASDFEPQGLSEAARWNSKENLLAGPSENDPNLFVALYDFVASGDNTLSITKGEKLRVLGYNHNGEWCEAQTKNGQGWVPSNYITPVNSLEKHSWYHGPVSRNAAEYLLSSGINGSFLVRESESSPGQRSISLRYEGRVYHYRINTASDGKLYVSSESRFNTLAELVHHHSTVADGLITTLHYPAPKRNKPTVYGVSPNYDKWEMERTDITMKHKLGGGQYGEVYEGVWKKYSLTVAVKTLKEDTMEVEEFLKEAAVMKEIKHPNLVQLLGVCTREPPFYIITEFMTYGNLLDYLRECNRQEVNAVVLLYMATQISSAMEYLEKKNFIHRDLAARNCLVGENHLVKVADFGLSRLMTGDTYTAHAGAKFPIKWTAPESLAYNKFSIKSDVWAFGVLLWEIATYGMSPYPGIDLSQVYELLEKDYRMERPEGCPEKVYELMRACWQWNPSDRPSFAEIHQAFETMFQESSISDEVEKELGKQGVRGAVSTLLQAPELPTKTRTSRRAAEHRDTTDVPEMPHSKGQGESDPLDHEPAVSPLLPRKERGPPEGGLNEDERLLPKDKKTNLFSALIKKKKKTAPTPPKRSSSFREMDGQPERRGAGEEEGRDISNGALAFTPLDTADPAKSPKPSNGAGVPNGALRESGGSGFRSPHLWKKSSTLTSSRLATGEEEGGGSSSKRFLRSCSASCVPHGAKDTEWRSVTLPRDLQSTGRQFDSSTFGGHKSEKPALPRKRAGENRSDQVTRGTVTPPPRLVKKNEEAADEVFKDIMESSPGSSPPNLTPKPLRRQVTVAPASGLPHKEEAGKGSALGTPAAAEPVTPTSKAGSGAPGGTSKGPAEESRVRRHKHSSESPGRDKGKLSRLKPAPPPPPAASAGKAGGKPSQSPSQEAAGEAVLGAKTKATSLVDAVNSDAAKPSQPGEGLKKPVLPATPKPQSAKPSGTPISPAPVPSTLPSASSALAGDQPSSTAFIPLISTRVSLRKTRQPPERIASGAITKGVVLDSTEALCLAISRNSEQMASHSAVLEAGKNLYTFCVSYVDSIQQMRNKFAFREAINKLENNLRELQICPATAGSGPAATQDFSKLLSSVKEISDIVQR
T5 sequence (Q96GD4 whole entry, the tested form may be a part): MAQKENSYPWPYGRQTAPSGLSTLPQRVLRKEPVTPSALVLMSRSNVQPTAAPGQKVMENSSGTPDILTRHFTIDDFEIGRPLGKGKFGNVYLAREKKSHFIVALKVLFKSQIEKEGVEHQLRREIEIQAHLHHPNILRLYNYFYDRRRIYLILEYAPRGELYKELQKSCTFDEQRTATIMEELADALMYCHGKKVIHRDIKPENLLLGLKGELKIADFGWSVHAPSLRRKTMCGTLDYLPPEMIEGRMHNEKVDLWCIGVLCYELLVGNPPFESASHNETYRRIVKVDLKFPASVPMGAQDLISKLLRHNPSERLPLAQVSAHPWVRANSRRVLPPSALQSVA
T1 sequence (Q96GD4 whole entry): as the sequence (Q96GD4 whole entry, the tested form may be a part) above
Dual specificity mitogen-activated protein kinase kinase 2 (Homo sapiens), sequence (P36507 whole entry, the tested form may be a part): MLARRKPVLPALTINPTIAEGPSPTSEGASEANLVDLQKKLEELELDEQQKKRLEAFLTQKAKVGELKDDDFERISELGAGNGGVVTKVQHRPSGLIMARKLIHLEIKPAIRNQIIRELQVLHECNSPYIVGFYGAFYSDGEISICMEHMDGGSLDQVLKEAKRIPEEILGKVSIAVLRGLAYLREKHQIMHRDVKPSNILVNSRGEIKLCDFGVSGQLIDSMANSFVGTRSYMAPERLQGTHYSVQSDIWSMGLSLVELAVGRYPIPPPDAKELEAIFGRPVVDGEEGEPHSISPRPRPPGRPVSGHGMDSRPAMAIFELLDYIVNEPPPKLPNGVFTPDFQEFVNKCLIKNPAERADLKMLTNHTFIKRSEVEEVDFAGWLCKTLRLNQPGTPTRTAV
Dual specificity mitogen-activated protein kinase kinase 1 (Homo sapiens), sequence (Q02750 whole entry, the tested form may be a part): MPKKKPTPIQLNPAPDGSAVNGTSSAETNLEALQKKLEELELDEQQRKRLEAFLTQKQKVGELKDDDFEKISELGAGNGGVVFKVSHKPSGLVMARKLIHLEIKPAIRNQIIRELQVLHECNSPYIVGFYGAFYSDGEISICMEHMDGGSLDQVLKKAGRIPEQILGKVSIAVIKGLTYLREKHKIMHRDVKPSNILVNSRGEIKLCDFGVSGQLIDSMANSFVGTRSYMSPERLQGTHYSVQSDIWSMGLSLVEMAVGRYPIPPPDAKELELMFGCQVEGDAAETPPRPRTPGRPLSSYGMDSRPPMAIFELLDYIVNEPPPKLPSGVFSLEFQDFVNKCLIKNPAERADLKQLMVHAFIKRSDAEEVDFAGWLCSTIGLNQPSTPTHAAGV

Take `O=C(NC[C@H](O)CO)c1ccncc1Nc1ccc(I)cc1F` [PIMASERTIB]: the inhibition at 48 h, 10 µM in [1] was 10%.

Turning to `CC(=O)c1cnc2ccc(-c3cc(Cl)c(O)c(Cl)c3)nc2c1N[C@H]1CC[C@H](CN(C)C)CC1`, the MEC in data set [2] stood at 5 nM. In data set [3], the EC50 is 5 nM. Also, the CC50 worked out at 64 nM in data set [4] and 20 nM in data set [13]. The Activity in data set [5] amounted to 0%; in [6], 0%; in data set [7], 0%; in data set [8], 6.6%; in data set [9], 0.65%; in data set [10] it was 1.7%. For the same compound, the Activity in data set [11] worked out at 1.7%. Moreover, the dissociation constant Kd in [12] was 0.12 nM.

In the case of `O=C(O)[C@]1(Cc2cccc(Nc3nccs3)n2)CC[C@@H](Oc2cccc(Cl)c2F)CC1` [MK-5108], the inhibition at 48 h, 3 µM in data set [14] amounted to 24%.

Turning to `Cn1c(=O)c(F)c(Nc2ccc(I)cc2F)c2c(=O)n(C[C@@H](O)CO)cnc21` [TAK-733], in [15], the “inhibition (INH)” value is recorded as “Not Active”.

Broadly, the inhibition is the share of the control response that was lost under treatment. The term EC50 denotes the concentration at which the effect is half-maximal. Broadly, the CC50 is the concentration that lowers cell viability or growth by half. As a reminder, the Kd is the equilibrium constant for the complex coming apart.

(Values after ChEMBL document CHEMBL4609986 (Bioorg Med Chem, 2020).)
